Activity calls are given as the source filed them.
Columns and labels:
Mus musculus [1] = assay: Antinociceptive activity in CD1 mouse assessed as paw licking and jumping latency at 0.6 nmol, icv measured after 15 to 30 mins by hot plate test; format: functional, organism-based
In short: (§1)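 Male CD-1 mice, 25-30 g, lightly isoflurane-anaesthetised; i.c.v. injection 2 mm caudal, 2 mm lateral to bregma, 3 mm deep, 5 µL. Hot plate held at 55.0 °C; latency to paw lick or jump, cut-off 60 s. Baseline is the mean of three readings 15 min apart. Latencies taken at 15-120 min after dosing and expressed as %MPE.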

Mus musculus [2] = assay: Antinociceptive activity in CD1 mouse assessed as paw licking and jumping latency at 3000 nmol, iv measured after 15 to 60 mins by hot plate test relative to vehicle-treated control; format: functional
In short: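 Male CD-1 mice, 25-30 g, lightly isoflurane-anaesthetised, dosed into the tail vein at 5 mL/kg. Hot plate at 55.0 °C; latency to paw lick or jump, cut-off 60 s. Baseline is the mean of three readings 15 min apart; readings to 180 min. %MPE = (post-drug − baseline)/(cut-off − baseline)×100. Mean ± S.E.M.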

Mus musculus [3] = assay: Antinociceptive activity in CD1 mouse assessed as tail withdrawal latency at 0.6 nmol, icv measured after 15 to 30 mins by tail flick test; format: functional, organism-based
In short: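 Male CD-1 mice given i.c.v. injection (5 µL; 2 mm caudal, 2 mm lateral to bregma, 3 mm deep) under light isoflurane. Radiant heat focused 3-4 cm from the tail tip; withdrawal latency recorded, cut-off 15 s. Baseline is the mean of three readings 15 min apart; readings at 15-120 min; %MPE.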

Mus musculus [4] = assay: Antinociceptive activity in CD1 mouse assessed as tail withdrawal latency at 3000 nmol, iv measured after 15 to 60 mins by tail flick test relative to vehicle-treated control; format: functional
In short: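 Male CD-1 mice, lightly isoflurane-anaesthetised, given tail-vein injection at 5 mL/kg. Tail-flick latency to radiant heat focused 3-4 cm from the tail tip, cut-off 15 s. Baseline is the mean of three readings; readings at 15-180 min; expressed as %MPE. Mean ± S.E.M.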

Mus musculus [5] = assay: Antinociceptive activity in CD1 mouse assessed as paw licking and jumping latency at 0.6 nmol, icv measured after 30 to 45 mins by hot plate test relative to vehicle-treated control; format: functional; in short: as §1
[6] = target: Delta-type opioid receptor (Rattus norvegicus, UniProt P33533); assay: Displacement of [3H]Deltorphin from DOR in Sprague-Dawley rat brain membrane after 180 mins by scintillation counting analysis; format: cell membranes
In short: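 Whole brain homogenate from male Sprague-Dawley rats, pre-incubated 30 min at 25 °C to remove endogenous opioids. Six to seven test concentrations; rapid filtration; nonlinear least-squares fit; at least two assays, each in duplicate.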

[7] = target: Delta-type opioid receptor (Mus musculus, UniProt P32300); assay: Inhibition of DOR in ICR mouse vas deferens assessed as inhibition of electrically-stimulated muscle contraction after 3 mins; design: species or system Muscle tissue
In short: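 Vas deferens from male ICR mice, 25-30 g, in Mg-free Krebs at 37 °C under 95% O₂/5% CO₂. Transmural stimulation at 0.1 Hz, 2.0 ms pulses, supramaximal voltage. Cumulative curves over five to seven concentrations; inhibition read 3 min after each addition. IC₅₀ from a Hill fit, at least four assays.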

Mu-type opioid receptor = Mu-type opioid receptor (Cavia porcellus, UniProt P97266); assay: Inhibition of MOR in Hartley guinea pig ileum longitudinal muscle myenteric plexus assessed as inhibition of electrically-stimulated muscle contraction after 3 mins; format: tissue-based
In short: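 Longitudinal muscle-myenteric plexus strips from male Hartley guinea pigs (150-400 g) in oxygenated Krebs at 37 °C. Stimulated at 0.1 Hz, 0.4 ms pulses, supramaximal voltage. […] IC₅₀ by Hill fit, at least four assays.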

Chain of Mu-type opioid receptor (P97266 whole entry): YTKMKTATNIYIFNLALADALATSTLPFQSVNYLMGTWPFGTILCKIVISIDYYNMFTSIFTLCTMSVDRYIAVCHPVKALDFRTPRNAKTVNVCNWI
Chain of Delta-type opioid receptor (Rattus norvegicus, UniProt P33533) (P33533 whole entry): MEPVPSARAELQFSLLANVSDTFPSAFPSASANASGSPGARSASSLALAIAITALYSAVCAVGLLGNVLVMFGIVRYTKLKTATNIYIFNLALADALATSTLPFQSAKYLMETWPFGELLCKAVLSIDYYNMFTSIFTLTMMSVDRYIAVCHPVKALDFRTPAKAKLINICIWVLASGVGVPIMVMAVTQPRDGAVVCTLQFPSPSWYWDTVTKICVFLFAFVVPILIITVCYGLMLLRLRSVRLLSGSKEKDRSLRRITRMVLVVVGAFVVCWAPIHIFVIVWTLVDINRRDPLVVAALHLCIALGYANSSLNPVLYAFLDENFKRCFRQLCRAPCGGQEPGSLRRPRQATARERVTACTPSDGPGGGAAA
Chain of Delta-type opioid receptor (Mus musculus, UniProt P32300) (P32300 whole entry): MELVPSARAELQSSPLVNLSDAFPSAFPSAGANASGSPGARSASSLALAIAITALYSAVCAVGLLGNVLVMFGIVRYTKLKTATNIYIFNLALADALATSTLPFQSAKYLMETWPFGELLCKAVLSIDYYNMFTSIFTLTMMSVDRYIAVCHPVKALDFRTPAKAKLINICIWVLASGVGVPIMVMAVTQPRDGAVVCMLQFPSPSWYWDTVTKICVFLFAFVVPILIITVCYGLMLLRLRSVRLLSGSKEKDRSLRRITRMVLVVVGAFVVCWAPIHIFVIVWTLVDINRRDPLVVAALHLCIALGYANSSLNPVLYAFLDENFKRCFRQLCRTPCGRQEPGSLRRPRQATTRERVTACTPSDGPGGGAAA

| Compound | Activity (Mus musculus [1]) | Activity (Mus musculus [2]) | Activity (Mus musculus [3]) | Activity (Mus musculus [4]) | MPE (Mus musculus [5]) [%] | Ki [6] [nM] | IC50 [7] [nM] | IC50 (Mu-type opioid receptor) [nM] |
| --- | --- | --- | --- | --- | --- | --- | --- | --- |
| C[C@@H](NC(=O)[C@@H](N)Cc1ccc(O)cc1)C(=O)NCC(=O)N[C@@H](Cc1ccccc1)C(=O)NNC(=O)[C@H](Cc1ccccc1)NC(=O)CNC(=O)[C@@H](C)NC(=O)[C@@H](N)Cc1ccc(O)cc1 [BIPHALIN] | Active | Active | Active | Active | 100 |  |  |  |
| C[C@@H](NC(=O)C[C@@H](N)Cc1ccc(O)cc1)C(=O)NCC(=O)N[C@@H](Cc1ccccc1)C(=O)N[C@H](CC(=O)N[C@H](C)C(=O)NCC(=O)N[C@@H](Cc1ccccc1)C(N)=O)Cc1ccc(O)cc1 |  |  |  |  |  | 480 | 710 | 670 |

Source: ChEMBL document CHEMBL2321865 (J Med Chem, 2013)
